As a reminder, the IC50 is the concentration needed to halve the response being measured.

In ChEMBL document CHEMBL5136979, “An Open Drug Discovery Competition: Experimental Validation of Predictive Models in a Series of Novel Antimalarials” (J Med Chem, 2021) one finds IC50 and inhibition data, which are given here for 14 compounds.

In assay [1] the test system is Plasmodium falciparum. In words: Antimalarial activity against chloroquine-sensitive Plasmodium falciparum 3D7 assessed as parasite growth inhibition. Type of assay: functional, organism-based. Summed up: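 P. falciparum 3D7 asexual blood stages grown in 5% human RBC suspension in RPMI 1640 with 0.5% Albumax II, 12 mM bicarbonate, 0.2 mM hypoxanthine (pH 7.3), gentamicin, 37 °C, 1% O2/3% CO2/N2. 10-point, 1-in-3 dilution series from 10 or 25 μM top. SYBR Green I DNA fluorescence (ex 485/em 528 nm). IC50 from ≥3 independent experiments.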

The subject of assay [2] is Plasmodium falciparum. Put plainly: Inhibition of Plasmodium falciparum Dd2 ATP4 assessed as increase in cytosolic [Na+] at 1 uM by fluorescence spectrometry. Summed up:
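Dd2 trophozoites freed from erythrocytes with saponin (0.05% w/v final), loaded with Na+-sensitive dye SBFI. Fluorescence measured and calibrated at 37 °C in plate reader or 1 mL cuvette suspensions. Compound tested at 1 μM. Scored as active if it raised cytosolic [Na+] like 50 nM cipargamin.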

Assay [3] concerns Plasmodium falciparum. In words: Inhibition of Plasmodium falciparum Dd2 ATP4 assessed as increase in cytosolic pH at 5 uM by fluorescence spectrometry. A digest of the protocol:
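Saponin-isolated (0.05% w/v final) Dd2 trophozoites loaded with pH-sensitive dye BCECF. Fluorescence read and calibrated at 37 °C in plate reader or 1 mL suspensions. Compound at 5 μM. Scored as active if it caused cytosolic alkalinization like 50 nM cipargamin.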

Calls of active or inactive are those of the source.

For the compound `O=C(Nc1ccc(F)c(Cl)c1)c1cncc2nnc(-c3ccc(OC(F)F)cc3)n12`, the half-inhibitory concentration (IC50) in the assay with Plasmodium falciparum [1] is 191 nM. In addition, the inhibition entry with Plasmodium falciparum [2] and in the assay on Plasmodium falciparum [3] was “Active” in each case.
In the case of `NCc1cccc(CCOc2cncc3nnc(-c4ccc(Cl)cc4)n23)c1`, the IC50 with Plasmodium falciparum [1] was 10000 nM.
On to `Nc1cccc(CCOc2cncc3nnc(-c4ccc(Cl)cc4)n23)c1`, for which, in the assay on Plasmodium falciparum [1], the IC50 was found to be 2420 nM. Moreover, the inhibition entry with Plasmodium falciparum [2] and with Plasmodium falciparum [3] was “Active” each time.
In the case of `FC(F)Oc1ccc(-c2nnc3cncc(OCCc4ccccc4)n23)cc1`, the IC50 in the assay on Plasmodium falciparum [1] came out at 370 nM. Besides, the inhibition entry in the assay with Plasmodium falciparum [2] and with Plasmodium falciparum [3] was “Active” in each case.
Take `O=C(Nc1ccnc(C(F)(F)F)c1)c1cncc2nnc(-c3ccc(OC(F)F)cc3)n12`: in the assay on Plasmodium falciparum [1], the IC50 amounted to 140 nM. Moreover, the inhibition result with Plasmodium falciparum [2] and in the assay with Plasmodium falciparum [3] was “Active” each time.
With `CC(O)COc1cncc2nnc(-c3ccc(OC(F)F)cc3)n12` (stereo not drawn), the 50% inhibitory concentration (IC50) in the assay with Plasmodium falciparum [1] is above 25000 nM.
In the case of `O=C(NCc1cccc(C(F)(F)F)c1Cl)c1cncc2nnc(-c3ccc(OC(F)F)cc3)n12`, the 50% inhibitory concentration (IC50) in the assay with Plasmodium falciparum [1] is 309 nM. For the same compound, the inhibition entry with Plasmodium falciparum [2] and with Plasmodium falciparum [3] was “Active” throughout.
Turning to `FC(F)Oc1ccc(-c2nnc3cncc(OCC(F)(F)F)n23)cc1`, the 50% inhibitory concentration (IC50) with Plasmodium falciparum [1] is above 10000 nM.
As for `O=C(Nc1ccc(Cl)cc1)c1cncc2nnc(-c3ccc(OC(F)F)cc3)n12`, in the assay with Plasmodium falciparum [1], the IC50 amounted to 5000 nM. Besides, the inhibition entry in the assay on Plasmodium falciparum [2] and in the assay with Plasmodium falciparum [3] was “Active” each time.
For the compound `CC(C)(C)Oc1ccc(-c2nnc3cncc(OCC(O)c4ccc(F)c(F)c4)n23)cc1` (stereo not drawn), the half-maximal inhibitory concentration (IC50) with Plasmodium falciparum [1] was 460 nM. In addition, the inhibition result in the assay on Plasmodium falciparum [2] and in the assay with Plasmodium falciparum [3] was “Active” each time.
As for `Cc1ccc(COc2cncc3nnc(-c4ccc(C(C)C)cc4)n23)cn1`, the IC50 in the assay with Plasmodium falciparum [1] was above 25000 nM.
Take `Fc1ccc(CCNc2cn3c(-c4ccc(OC(F)F)cc4)nnc3cn2)cc1`: in the assay on Plasmodium falciparum [1], the IC50 was above 10000 nM.
As for `O=C(Cc1cccc(Cl)c1)Nc1cn2c(-c3ccc(OC(F)F)cc3)nnc2cn1`, the IC50 in the assay on Plasmodium falciparum [1] is above 10000 nM.
With `FC(F)Oc1ccc(-c2nnc3cncc(OCCc4ccco4)n23)cc1`, the half-maximal inhibitory concentration (IC50) in the assay on Plasmodium falciparum [1] amounted to 1240 nM.
